The text below walks through data of ChEMBL document CHEMBL4513216, “Probing the Open Global Health Chemical Diversity Library for Multistage-Active Starting Points for Next-Generation Antimalarials” (ACS Infect Dis, 2020).

The structures appear in SMILES notation.

The series can be described thus: Toxicity liver stage against HepG2, at 10uM. More on the design: test concentration 10 uM, cell line HepG2-A16-CD81EGFP. The series is classed as cell-based. The conditions noted are these: human, HepG2-A16-CD81EGFP cells; read-out: INHIBITION
The method in brief:
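Uninfected HepG2-A16-CD81EGFP cells, 3 × 10^3 per well, 1536-well, plated on prespotted compound at 10 μM final, parasite-free screening media added to match infected plates; puromycin 10 μM positive, DMSO 0.5% negative; run in parallel with 48 h PbLuc assay at 37 °C, 5% CO2; viability by CellTiter-Glo luminescence, normalized to controls.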
With `Cc1noc(C)c1CNCc1nn(-c2ccccc2)c2c1CCC2`, the cytotoxicity at 10 µM stood at 1.83%. The figure for `Cc1nnc(C2CCN(C(=O)c3ccc(-n4cccc4)cc3)CC2)s1` is 6.4%; for `CC1(C)CC(=O)c2cnc3nc(N4CCCC4)[nH]c(=O)c3c2C1` it is -2%; for `Cn1cnnc1S(=O)(=O)C1CCN(S(=O)(=O)c2c(Cl)cccc2Cl)CC1` it is -14.2%. The figure for `CC(C)NC(=O)c1sccc1N(C)S(=O)(=O)c1ccc(Cl)cc1` is 9.22%; for `O=C1CC2(CCN(S(=O)(=O)c3cccs3)C2)CN1c1ccccc1` (stereo not drawn) it is 5.08%. As to `C[C@H]1C[C@@H]2CCN(C(=O)c3ccncn3)C[C@H]2O1`, the cytotoxicity at 10 µM is -18.4%. Under `CN(C)c1ncc(I)c(C2CCCCN2C)n1` (stereo not drawn) stands 1.74%; under `O=C(NCc1ccc2c(c1)OCO2)[C@@H]1C=CCN1c1ncccn1`, 0.146%; under `Cc1cc(C)nc(Nc2ccc(C3CCCCN3)cn2)n1` (stereo not drawn), 11.7%.

Consider `CC(=O)N[C@@H]1CN(S(=O)(=O)c2ccc(Cl)cc2)C[C@H]1O`, for which the cytotoxicity at 10 µM came out at 7.03%. The figure for `NC(=O)C1(Cc2ccc(-c3ccccc3)cc2)CCCNC1` (stereo not drawn) is 0.772%; for `CCNC(=O)C1(Cc2ccc(-c3ccccc3)cc2)CCCNC1` (stereo not drawn) it is -3.73%; for `COCCS(=O)(=O)Nc1cc(Cl)ccn1` it is 2.62%. Under `CC(NC1(CNS(C)(=O)=O)CCOCC1)c1ccccc1` (stereo not drawn) stands 6.72%. Under `CNC(=O)C(CC(C)C)NC(=O)c1cccc(-c2n[nH]c(C)n2)c1` (stereo not drawn) stands 9.04%; under `Cc1ccc(S(=O)(=O)N2CC(C)Oc3ncccc32)c(C)c1` (stereo not drawn), 5.35%; under `O=C(Nc1cccnc1-n1cncn1)C1CCC1`, -4.32%.

For the compound `Cc1ccccc1S(=O)(=O)CCOC(C)C`, the cytotoxicity at 10 µM was found to be 0.456%. As for `Cn1cc(CNc2ccc(F)c(N3CCCS3(=O)=O)c2)cn1`, the cytotoxicity at 10 µM is -12.8%.

For the compound `CN(CCN1CCOCC1)C(=O)C1(c2ccc(F)cc2F)CCC1`, the cytotoxicity at 10 µM was -6.68%.

Take `FC(F)(F)c1ccnc(N2CCCN(C3CCOCC3)CC2)c1`: the cytotoxicity at 10 µM is -7.49%. Under `CCN(C(=O)CN1CCCC1c1ccc(OC)cc1)c1ccccc1C` (stereo not drawn) stands 0.623%. Under `CC(=O)N1CCc2ccc(S(=O)(=O)N3CCCCC3C)cc21` (stereo not drawn) stands -10.3%; under `NS(=O)(=O)CCNC(=O)c1cc2cccc(F)c2o1`, 2.46%; under `COc1ccccc1CC(C)(C)NC(=O)CN(C)C(C)C`, 3.04%. The figure for `CC(C)(C)CC(=O)NCC(=O)NCC(O)c1ccc2ccccc2c1` (stereo not drawn) is 9.73%; for `CN(C(=O)Nc1ccccn1)C1CCCN(c2ccccc2)C1=O` (stereo not drawn) it is -6.63%; for `Cc1cc(C)nc(NC2CCOC3(CCCC3)C2)n1` (stereo not drawn) it is 7.93%. On to `CCN(C(=O)CN(CC(N)=O)C(C)C)C1=CCCC1`, for which the cytotoxicity at 10 µM came out at 14.1%.

For the compound `Cc1nn(C)c(N(C)C)c1CNCC(O)COc1ccc(F)cc1` (stereo not drawn), the cytotoxicity at 10 µM is 0.769%. The figure for `CCOCCN1CCN(Cc2nnc(C3CC3)o2)CC1CC` (stereo not drawn) is -5.67%; for `COc1ccc(C2CCCN2C(=O)NCCNc2ncccn2)cc1` (stereo not drawn) it is -8.18%. The figure for `Cc1ccc(C(=O)O)cc1S(=O)(=O)Nc1nn(-c2ccccc2)cc1C` is -8.84%; for `Cc1nn(C)c(C)c1C1CCCN1C(=O)c1ccc(Cl)o1` (stereo not drawn) it is -5.15%.

As for `FC(F)(F)CCc1ccnc(N2CCN(Cc3ccncc3)CC2)n1`, the cytotoxicity at 10 µM was -21.2%.

Consider `CC1c2cccn2CCN1C(=O)CCc1nc(-c2ccccc2)no1` (stereo not drawn), for which the cytotoxicity at 10 µM turned out to be 0.45%. `O=S(=O)(NC1CCCN(c2ncccn2)C1)N1CCCCCC1` (stereo not drawn): the cytotoxicity at 10 µM came out at 12.7%. Under `Fc1cccc(C2(CNC3CCSC3)CCOCC2)c1` (stereo not drawn) stands -1.86%; under `CCn1c(C2CCN(C(=O)CCc3cc(Cl)no3)CC2)nn(C)c1=O`, -7.09%. Under `O=C(NCc1cc2n(n1)CCCNC2)c1cn2cc(Cl)ccc2n1` stands -10.1%; under `Cc1cc(C[C@@H]2COC[C@@H]2NC(=O)Cn2c(=O)oc3ccccc32)on1`, -14%; under `Cc1ccc(F)cc1S(=O)(=O)Nc1ccc2c(C(=O)O)c[nH]c2c1`, -3.53%. In the case of `CN(Cc1ccco1)C(=O)CN1CCOC(Cn2cncn2)C1` (stereo not drawn), the cytotoxicity at 10 µM is -7.36%. Under `CCc1c(C(=O)N2CCN(c3cnccn3)CC2)cnn1C(C)(C)C` stands -13%.

Regarding `O=C(c1cc(C2CC2)[nH]n1)N1CCN(Cc2ccncc2)CC1`, the cytotoxicity at 10 µM was -10.9%. Under `CC1COCCN1Cc1nc(-c2ccc(F)cc2)no1` (stereo not drawn) stands -9.4%; under `CC(C)c1cnc(CN2CCCC(c3cc(C(N)=O)[nH]n3)C2)o1` (stereo not drawn), -13.5%. The figure for `CCC1c2ccsc2CCN1C(=O)NCCc1ccccn1` (stereo not drawn) is -12.4%.

Consider `Cc1nc(C)c(CC(=O)Nc2nnc(C3CC3)s2)c(=O)[nH]1`, for which the cytotoxicity at 10 µM was -11.2%. The figure for `Fc1ccc(-c2nc(CN3CCCCC3Cn3cncn3)co2)cc1` (stereo not drawn) is -8.18%; for `CCc1nc(CN2CCOC(Cn3nc(C)cc3C)C2)no1` (stereo not drawn) it is 4.36%.

Consider `O=C(CCc1ccc2c(c1)OCO2)N1CCCCC1Cn1cccn1` (stereo not drawn), for which the cytotoxicity at 10 µM is -17.2%.

`Cc1cnn(CC2CCCCN2C(=O)c2cccc(C(N)=O)c2)c1` (stereo not drawn): the cytotoxicity at 10 µM was -0.775%. The figure for `Cc1cnn(CC2CCCCN2C(=O)c2ccc(CN(C)C)cc2)c1` (stereo not drawn) is -11.4%; for `Cc1cn2c(n1)CCC(NC(=O)c1cncnc1C)C2` (stereo not drawn) it is -3.56%. Consider `CCc1nc(C2CCCN2Cc2nnc(CC)o2)no1` (stereo not drawn), for which the cytotoxicity at 10 µM is -5.36%. The figure for `O=C(CN1CCN(c2ccc3nncn3n2)CC1)NC1CCCC1` is -33.9%; for `CCn1cnnc1CNC(=O)N1CCN(c2cccs2)CC1` it is -2.07%; for `COc1ccc(CC(=O)N2CCc3nnc(N(C)C)cc3C2)cc1F` it is -9.5%. The figure for `CCOCC(O)CN1CCN(C(=O)c2ccccc2Cl)CC1` (stereo not drawn) is -1.96%. The figure for `Cc1cc(C2CCCN(CCc3ccccn3)C2)n[nH]1` (stereo not drawn) is -10.4%. As to `O=C(c1ccn(-c2cccc(Cl)c2)n1)N1CCN(C2CC2)CC1`, the cytotoxicity at 10 µM is -7.03%. The figure for `Cc1cc(C(=O)NCc2ccc(N3CCCC(C(N)=O)C3)cc2)no1` (stereo not drawn) is -3.37%.

Turning to `CC(Cc1ccco1)NC(=O)Nc1cnn(CC(N)=O)c1` (stereo not drawn), the cytotoxicity at 10 µM turned out to be 7.82%. Under `O=C(NCCn1ccnc1)NCC(c1ccco1)N1CCCCC1` (stereo not drawn) stands 3.44%; under `CN(C)CCCN(Cc1ccco1)Cc1ccnn1C1CCCCO1` (stereo not drawn), -2.52%; under `OC(CN1CCN(Cc2ccc(F)cc2)CC1)C1CC1` (stereo not drawn), -23.4%. Under `CNC(C(=O)OC)c1cc(F)ccc1F` (stereo not drawn) stands -1.07%. Under `O=C(CN1CCC[C@@H]1C(=O)O)NCCOc1cccc(C(F)(F)F)c1` stands -1.7%. Regarding `NCC1CCCCN1C(=O)Cc1cccc(Br)c1` (stereo not drawn), the cytotoxicity at 10 µM is 0.907%. The figure for `NCC1CCCCN1C(=O)Cc1ccc(F)c(F)c1` (stereo not drawn) is -1.5%; for `O=C(c1cnccn1)N1CCOCC2(CCN(C3CCOCC3)C2)C1` (stereo not drawn) it is -7.94%.
